Experimental data reported in ChEMBL document CHEMBL3774363, “Potent Triazole Bisphosphonate Inhibitor of Geranylgeranyl Diphosphate Synthase” (ACS Med Chem Lett, 2015).
The source made the active and inactive calls. The calls are words filed in the database; no cut-off is given here.

What was measured:
[1] = target: T1, Geranylgeranyl pyrophosphate synthase (Homo sapiens, UniProt O95749); test: Inhibition of recombinant GGDPS (unknown origin) assessed as radiolabeled GGPP formation preincubated for 10 mins followed by addition of 10 uM FPP substrate and [14C]IPP for 30 mins by liquid scintillation counter analysis
T1 sequence (O95749 whole entry): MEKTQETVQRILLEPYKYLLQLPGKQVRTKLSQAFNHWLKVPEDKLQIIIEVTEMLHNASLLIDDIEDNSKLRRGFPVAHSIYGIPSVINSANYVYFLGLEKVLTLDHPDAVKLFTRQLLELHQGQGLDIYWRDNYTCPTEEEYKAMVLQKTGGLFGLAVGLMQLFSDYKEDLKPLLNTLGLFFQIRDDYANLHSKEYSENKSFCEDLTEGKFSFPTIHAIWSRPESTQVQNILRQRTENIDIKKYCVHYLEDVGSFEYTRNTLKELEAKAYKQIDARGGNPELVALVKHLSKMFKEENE

[2] = target: T2, Farnesyl pyrophosphate synthase (Homo sapiens, UniProt P14324); test: Inhibition of recombinant FDPS (unknown origin) assessed as radiolabeled FPP formation preincubated for 10 mins followed by addition of 10 uM GPP substrate and [14C]IPP for 30 mins by liquid scintillation counter analysis
T2 sequence (P14324 whole entry): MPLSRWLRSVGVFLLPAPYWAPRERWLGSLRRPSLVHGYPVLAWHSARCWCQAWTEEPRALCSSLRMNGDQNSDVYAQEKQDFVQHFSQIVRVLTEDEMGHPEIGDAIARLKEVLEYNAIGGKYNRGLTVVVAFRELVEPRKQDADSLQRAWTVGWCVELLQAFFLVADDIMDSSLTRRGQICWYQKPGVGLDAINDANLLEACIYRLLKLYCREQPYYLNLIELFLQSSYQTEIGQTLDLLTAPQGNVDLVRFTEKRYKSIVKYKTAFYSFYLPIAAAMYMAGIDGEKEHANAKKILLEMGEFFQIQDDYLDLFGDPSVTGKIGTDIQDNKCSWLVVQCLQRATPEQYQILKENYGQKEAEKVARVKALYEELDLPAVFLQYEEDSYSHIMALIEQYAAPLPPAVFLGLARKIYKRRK

Homo sapiens = species: Homo sapiens; test: Selectivity index, ratio of IC50 for FDPS (unknown origin) to IC50 for GGDPS (unknown origin)
[3] = target: T3, Geranylgeranyl pyrophosphate synthase (Homo sapiens) (UniProt O95749); test: Inhibition of GGDPS in human RPMI8226 cells assessed as disruption of Rap1a geranylation after 48 hrs by immunoblot analysis; type: cell-based; settings: RPMI-8226
T3 sequence (whole entry): T1 sequence (O95749 whole entry)
Outline: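 RPMI-8226 human myeloma cells incubated 48 h with or without compound, with lovastatin (10 μM) as positive control. Cells were lysed in RIPA buffer and immunoblotted with an antibody that detects only unmodified Rap1a, with β-tubulin as loading control. The value is the lowest concentration at which disruption was seen; blots are representative of two independent studies.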

[4] = Cytotoxicity against human RPMI8226 after 48 hrs by MTT assay; type: functional; settings: RPMI-8226, 48 h
[5] = target: T3, Geranylgeranyl pyrophosphate synthase (Homo sapiens); test: Inhibition of GGDPS in human RPMI8226 cells assessed as disruption of Rap1a geranylation at 50 nM after 48 hrs by immunoblot analysis; settings: RPMI-8226

IC50 [1] [µM] | IC50 [2] [µM] | Ratio IC50 (Homo sapiens) | Activity [3] [µM] | Compound | EC50 [4] [µM] | inhibition [5]
0.43 | 6.6 | 15 | 5 | CC(C)=CCCn1cc(CC(P(=O)(O)O)P(=O)(O)O)nn1 | 15 | 
0.38 | 13 | 34 | 0.5 | CC(C)=CCC/C(C)=C/CC(Cc1cn(CCC=C(C)C)nn1)(P(=O)(O)O)P(=O)(O)O | 1 | 

Compound | IC50 [1] [µM] | IC50 [2] [µM] | Ratio IC50 (Homo sapiens) | Activity [3] [µM] | EC50 [4] [µM] | inhibition [5]
CC(C)=CCC/C(C)=C/CCn1cc(CC(P(=O)(O)O)P(=O)(O)O)nn1 | 0.045 | 28 | 620 | 0.05 | 0.19 | Active
